# A selection: hits, their analogues and other compounds. The true share with any hit is near 1.1%.
# CAL PDZ FP-1 = inhibitors of human CAL PDZ peptide binding; inhibition, % at 20 µM; Q9HD26; 330,000 tested, 0.02% active; purified CAL PDZ, TMR-peptide fluorescence polarization, 1 h; AID 504414;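 active means highest replicate inhibition of at least 40%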;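 further: plate controls were DMSO neutral control wells for no effect and unlabeled competitor peptide control wells for full effect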
#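 System: tagged CAL PDZ domain. Schedule: 1 h room-temperature incubation prior to read. Signal: fluorescence polarization (mP). Measure: percent inhibition from loss of millipolarization.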
# Keap1-Nrf2 PPI = disrupts human Keap1 binding to Nrf2 peptide | Q14145 | 340,000 tested, 0.15% active | inhibition, % at 9.4 µM | Keap1 Kelch-Nrf2 peptide fluorescence polarization, 1536-well | AID 504523; in the data active means inhibition above about 12%;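 further: human Keap1 Kelch domain with fluorescein labeled Nrf2 9mer peptide probe; 0% = neutral control wells and 100% = peptide positive control; higher means more block of Keap1 binding to Nrf2 peptide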
# Target sequence (Q14145 whole entry, looked up, the tested form may be a part): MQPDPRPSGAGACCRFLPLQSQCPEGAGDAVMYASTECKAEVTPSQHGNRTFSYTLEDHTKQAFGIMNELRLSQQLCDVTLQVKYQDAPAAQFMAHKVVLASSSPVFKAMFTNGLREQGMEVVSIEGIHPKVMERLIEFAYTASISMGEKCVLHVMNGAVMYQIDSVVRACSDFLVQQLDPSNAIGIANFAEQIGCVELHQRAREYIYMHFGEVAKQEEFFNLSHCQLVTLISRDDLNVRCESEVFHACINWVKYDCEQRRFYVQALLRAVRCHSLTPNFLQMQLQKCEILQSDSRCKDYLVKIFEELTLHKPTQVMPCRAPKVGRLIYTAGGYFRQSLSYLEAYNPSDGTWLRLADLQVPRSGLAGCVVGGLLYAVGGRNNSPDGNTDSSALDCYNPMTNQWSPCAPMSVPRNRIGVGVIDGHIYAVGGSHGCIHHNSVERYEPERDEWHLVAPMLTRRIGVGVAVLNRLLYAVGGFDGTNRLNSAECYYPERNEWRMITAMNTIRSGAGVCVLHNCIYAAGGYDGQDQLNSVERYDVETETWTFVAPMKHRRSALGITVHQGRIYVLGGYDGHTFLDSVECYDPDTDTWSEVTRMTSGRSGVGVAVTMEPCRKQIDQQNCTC
# miR-122 sensor = blocks miR-122 activity in Huh7 sensor cells. Huh7 miR-122 Renilla luciferase sensor, 48 h; neutral wells = 0, positive control = 100. activation (reporter increase), % at 12.5 µM. 340,000 tested, 0.3% active;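 active means mean replicate activation score at least 90 and every replicate individually at or above 90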;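 further: higher luciferase means less miR-122 activity so hits act as miR-122 inhibitors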
# CAL PDZ FP-2 = blocks peptide binding to the human CAL PDZ domain; Q9HD26; purified CAL PDZ, TMR-peptide fluorescence polarization, 1 h; 300,000 tested, 0.92% active; inhibition, % at 24.9 µM;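 active means mean inhibition of at least 30% with at least half of replicates also reaching 30%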;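 further: 0% = DMSO neutral control and 100% = excess unlabeled competitor peptide PRC23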
# C-LANA FP = inhibitors of KSHV LANA C-terminal domain DNA binding; MBP-C-LANA/FAM-LBS DNA binding, fluorescence polarization; inhibition, % at 9 µM; 340,000 tested, 0.078% active; AID 504423;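 active means highest replicate inhibition at or above 60% at 9 µM, even if other replicates fall short; inactive means all replicates below 60% inhibition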;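 further: 0% = neutral control wells and 100% = 4 µM acridine orange control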
# Numbers without * were called inactive; · = not tested or not shown; ! = a repeat was not active; [ ] = another dose, or the depositor's remark.
SMILES,CAL PDZ FP-1,Keap1-Nrf2 PPI,miR-122 sensor,CAL PDZ FP-2,C-LANA FP
CN1/C(=C\C=O)C(C)(C)c2ccccc21,0,-2,·,-1,0
COC(=O)[C@@H]1C[C@@H](C(=O)O)[C@H](C)C1(C)C,1,4,·,43*,-2
Cc1nn(Cc2c(Cl)cccc2Cl)c(C)c1NC(=O)c1sc2ccccc2c1Cl,0,-4,4,-2,-1
COc1ccc(S(=O)(=O)N(C)C[C@H]2OCCCC[C@@H](C)Oc3ccc(NS(=O)(=O)c4cn(C)cn4)cc3C(=O)N([C@@H](C)CO)C[C@H]2C)cc1,·,·,-1[16.7 µM],·,·
Clc1ccccc1N=Nc1ccccn1,0,14*,·,13,28
COC(=O)c1c(SCC(=O)NC2CCCCC2)[nH]c2ccccc2c1=O,-2,-13,-3,31*,-2
Cc1cc(Nc2ccccc2Cl)nc(-c2ccccc2O)n1,·,1,-4,57*,2
O=C1CC(c2ccco2)CC2=C1C=Nc1ccccc1N2 (configuration not stated),0,-1,-1,-5,1
C[C@@H]1CN([C@H](C)CO)C(=O)c2cc(-c3cccc(F)c3)cnc2O[C@H]1CN(C)C(=O)C1CCC1,·,·,-3[16.7 µM],·,·
C[C@@H]1CN([C@H](C)CO)C(=O)c2cccc(NC(=O)NC3CCCCC3)c2O[C@H]1CN(C)Cc1ccc(Cl)c(Cl)c1,·,·,118*[16.7 µM],·,·
CC(=O)C[C@H]1c2cc(C(F)(F)F)ccc2S(=O)(=O)N1C1CCCC1,0,-6,105*,-1,0
Clc1ccc(OCCCc2nc(-c3cccnc3)no2)c(Cl)c1,-1,0,-6,-2,0
O=C(NCCCn1ccnc1)c1cccc(S(=O)(=O)Nc2ccc(F)cc2)c1,-2,3,142*,-1,1
O=C(C[C@H]1CC[C@@H]2[C@H](COC[C@@H](O)CN2Cc2cc(F)ccc2F)O1)N[C@H]1CCN(Cc2ccccc2)C1,·,·,-4[16.7 µM],·,·
Cc1ccc(-c2nc3c(c(=O)[nH]c(=O)n3Cc3ccccc3)n2C)o1,-2,-1,·,31*,0
CC(C)NC(=O)N(C)C[C@@H]1Oc2c(NS(=O)(=O)c3ccc(Cl)cc3)cccc2C(=O)N([C@@H](C)CO)C[C@@H]1C,·,·,0[16.7 µM],·,·
C[C@@H]1CN([C@H](C)CO)C(=O)c2cccc(N(C)C)c2O[C@H]1CN(C)C(=O)Nc1ccccc1,·,·,124*[16.7 µM],·,·
COc1ccc(/C=N/n2cnnc2)cc1Cn1nc(C)c([N+](=O)[O-])c1C,-1,-2,·,-4,-1
CO[C@H]1CN(C)C(=O)c2ccc(NC(=O)c3ccccc3F)cc2OC[C@@H](C)NC[C@@H]1C,·,·,2[16.7 µM],·,·
CCOc1ccc(NC(=O)CN2CCN(CC(=O)Nc3ccc(OC)cc3OC)CC2)cc1,·,-3,-5,-3,2
Cc1cc(C)c(S(=O)(=O)NCc2ccc3c(c2)OCO3)cc1C,0,1,71,0,-1
N#Cc1c(N)c(C#N)c(-c2ccc(O)cc2)c2c1CCCC2,-2,0,1,75*,-3
Cc1ccc(-n2c(CSc3nc(C)cc(C)n3)nnc2SCC(=O)NCc2ccco2)cc1,0,-3,-19,104*,-1
C[C@@H]1CN([C@@H](C)CO)C(=O)c2cccc(NS(=O)(=O)c3ccc(Cl)cc3)c2O[C@@H]1CN(C)Cc1ccc(C(=O)Nc2ccccc2N)cc1,·,·,129*[16.7 µM],·,·
CN1C(=S)SC(C)(C)C1/[N+]([O-])=C/c1cccnc1 (configuration not stated),·,-4,-2,123*,2
SMILES,CAL PDZ FP-1,Keap1-Nrf2 PPI,miR-122 sensor,CAL PDZ FP-2,C-LANA FP
C[C@@H]1CN([C@H](C)CO)C(=O)Cc2cc(N(C)C)ccc2O[C@H]1CN(C)Cc1ccc(C(=O)Nc2ccccc2N)cc1,·,·,85[16.7 µM],·,·
COc1ccc(OC)c(NC(=O)CSc2ccccc2)c1,·,2,24,54*,-1
Cc1c(N2C(=O)c3ccc4c5c(ccc(c35)C2=O)CC4)c(=O)n(-c2ccccc2)n1C,0,3,-10,-3,0
COc1ccc(C2N3CC4(C)CN2CC(C)(C3)C4O)cc1OC (configuration not stated),-3,-1,8,-8,0
N/C(=N\O)c1ccccc1-n1cccc1,0,-3,-2,3,-1
O=C(c1ccccc1F)N1CC[C@@H]2[C@@H](CO)Nc3ccc(-c4cccc(F)c4)cc3[C@@H]21,·,·,104*[16.7 µM],·,·
C/C=C/c1cnc2c(c1)C(=O)N([C@@H](C)CO)C[C@H](C)[C@@H](CN(C)C(=O)CCN1CCCCC1)O2,·,·,3[16.7 µM],·,·
O=C(O)C1CCCN1c1nc(-c2ccc(Cl)c(Cl)c2)cc(C(F)(F)F)n1 (configuration not stated),-2,-5,-2,91*,1
COc1ccc(CSc2nnc(NC(C)=O)s2)cc1[N+](=O)[O-],2,-5,·,-1,0
CCCCCCC(=O)Oc1cccc(N2C(=O)C3CCCCC3C2=O)c1 (configuration not stated),0,0,·,79*,0
CN(C)C1(CNC(=S)Nc2ccccc2C(F)(F)F)CCCCC1,0,-4,·,61*,0
COc1cc(NS(=O)(=O)c2cc3c(cc2C)NC(=O)CO3)cc(OC)c1,-2,-7,101*,·,-2
CCOc1cc(C)c(Cl)cc1S(=O)(=O)NCc1ccco1,-2,-4,116*,·,0
O=S(=O)(NCCC1=CCCCC1)c1cccc(S(=O)(=O)N2CCOCC2)c1,0,4,39,-2,-1
Cc1c(N/C(=N/S(=O)(=O)c2ccc(F)cc2)c2ccccc2)c(=O)n(-c2ccccc2)n1C,-1,-2,-3,-3,0
COc1ccc(S(=O)(=O)N2CCC[C@H]2C(=O)NCc2ccc(Cl)cc2)cc1,0,-3,-4,71*,-2
NC(=O)NC(CC(=O)NNC(=O)c1cccs1)c1ccc(Cl)cc1 (configuration not stated),1,-7,-8,31*,1
CC(=O)n1nc(-c2ccccc2)nc1NCc1cccs1,8,-9,·,72*,-5
O=C(c1cnn(C(=O)CN2CCCC2=O)c1)c1ccccc1O,13,-4,·,93*,0
N#Cc1c(NC(=O)c2ccccc2)sc2c1CCC2,-2,3,111*,-5,1
